From PubChem BioAssay
ABHD5-PLIN5 inh – ABHD5-PLIN5 interaction inhibitors, primary screen, cell lysate, split luciferase complementation, luminescence | Perilipin-5 (Homo sapiens) + 1-acylglycerol-3-phosphate O-acyltransferase ABHD5 (Homo … | Split G. princeps luciferase complementation, 4 h | inhibition, % at 4 µM | 360,000 tested, 0.78% active | AID 602281, 2012;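 active = inhibition above the mean inhibition across every tested compound plus 3 SD, cut at about 22% in these data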;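 note: 0% = DMSO only wells and the 100% control is not disclosed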
Target sequence (Q00G26 whole entry, looked up): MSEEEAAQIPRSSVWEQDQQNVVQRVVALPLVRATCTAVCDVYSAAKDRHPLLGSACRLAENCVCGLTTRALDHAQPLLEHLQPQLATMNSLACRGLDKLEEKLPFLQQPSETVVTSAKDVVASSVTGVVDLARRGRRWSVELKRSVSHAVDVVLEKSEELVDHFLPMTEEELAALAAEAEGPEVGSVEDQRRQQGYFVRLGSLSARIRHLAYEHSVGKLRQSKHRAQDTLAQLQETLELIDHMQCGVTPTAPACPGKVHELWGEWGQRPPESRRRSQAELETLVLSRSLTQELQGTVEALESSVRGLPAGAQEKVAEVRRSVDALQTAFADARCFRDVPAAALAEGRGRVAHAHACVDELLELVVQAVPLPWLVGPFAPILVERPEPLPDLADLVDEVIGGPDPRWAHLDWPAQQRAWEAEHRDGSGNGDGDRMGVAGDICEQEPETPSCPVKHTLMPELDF
Target sequence (Q8WTS1 whole entry, looked up): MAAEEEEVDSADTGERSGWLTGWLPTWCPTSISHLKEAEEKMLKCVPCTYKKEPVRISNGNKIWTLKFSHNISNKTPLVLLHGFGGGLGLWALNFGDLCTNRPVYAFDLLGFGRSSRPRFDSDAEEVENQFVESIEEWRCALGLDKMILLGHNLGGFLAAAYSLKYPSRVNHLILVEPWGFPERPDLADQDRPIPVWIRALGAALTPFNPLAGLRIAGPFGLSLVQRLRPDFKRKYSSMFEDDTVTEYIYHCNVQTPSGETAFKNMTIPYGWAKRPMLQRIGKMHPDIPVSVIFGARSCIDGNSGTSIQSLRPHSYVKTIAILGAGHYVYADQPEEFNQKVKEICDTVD
NadD block – inhibitors of S. aureus NadD, primary screen, biochemical, colorimetric, uHTS. Nicotinate-nucleotide adenylyltransferase NadD (Staphylococcus aureus N315). purified NadD enzyme, colorimetric absorbance read-out. inhibition, % at 20 µM. 360,000 tested, 0.78% active. AID 602399, 2012; in the data active = inhibition above about 26%
core dimer inh – inhibitors of HCV core protein dimerization, primary screen, biochemical, TR-FRET, high-throughput | AID 1899, 2009 | inhibition, % at 5 µM | 300,000 tested, 0.33% active | TR-FRET GST/Flag-core106 dimerization, 1536-well;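 active = inhibition above the mean of all tested compounds plus 3 SD, set per screening campaign, cut at about 45% in these data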
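Test system: GST/Flag-tagged HCV core106 proteins; Medium: KF-containing HEPES buffer, pH 7.45, DTT, CHAPS, BSA; Times: compound-protein-antibody incubation 4 h at 22.5 °C; Detection: TR-FRET 671 and 617 nm emission; Benchmarks: wells lacking GST-core106 and wells with excess unlabelled core106.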
rCAG binder – binders of r(CAG) RNA repeats, primary screen, biochemical, fluorescence; r(CAG) RNA repeat, TO-PRO-1 dye displacement fluorescence; inhibition, % at 3 µM; 370,000 tested, 1.3% active;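 active = inhibition above the plate cutoff, the mean of all test compounds on that plate plus 3 SD, cut at about 35% in these data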;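 note: 0% = DMSO alone and 100% = 100 µM mitoxantrone as full dye displacement; higher means more dye released from RNA so lower well fluorescence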
ABHD5-PLIN5 conf – ABHD5-PLIN5 interaction inhibitors, confirmation, biochemical, luminescence | shares compounds with ABHD5-PLIN5 inh | inhibition, % at 4 µM | 2,200 tested, 67% active; in the data active = inhibition above about 23%;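 note: 0% = DMSO vehicle wells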
HNF4 counter – HNF4 dimerization inhibitors, counter-screen for ABHD5-PLIN5 interaction inhibitor project, biochemical, split-luciferase complementation, luminescence. shares compounds with ABHD5-PLIN5 inh. inhibition, % at 4 µM. 2,200 tested, 77% active;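 active = mean inhibition across replicate wells exceeding the computed hit threshold, cut at about 13% in these data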;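 note: light from luciferase halves that rejoin when HNF4 fusion proteins dimerize; 0% = DMSO only wells and the 100% control is not given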
* = called active by the depositor; / = not tested or not shown. Hits are enriched below; roughly 2.6% of the tested compounds scored in any of these assays.

SMILES	ABHD5-PLIN5 inh	NadD block	core dimer inh	rCAG binder	ABHD5-PLIN5 conf	HNF4 counter
CC(=O)Cc1cc(O)c2ccccc2c1OC(=O)c1ccc(Br)cc1	73*	-7	-2	10	83*	13*
O=S(=O)(c1ccc2ccccc2c1)N1CCOCC1	-5	-2	-2	4	/	/
CN(c1ccccc1)S(=O)(=O)c1ccc(NC(=O)c2nc(S(C)(=O)=O)ncc2Cl)cc1	78*	4	13	6	91*	106*
Cc1cc(NS(=O)(=O)c2ccc(NC(=O)c3ccc(Cl)cc3Cl)cc2)no1	-4	-4	-11	11	/	/
Cc1ccccc1Nc1nc2nonc2nc1N1CCOCC1	25*	-3	-1	-2	1	2
COc1ccc(-c2sc3cc(OC)ccc3c2-c2ccc(OCCN3CCCCC3)cc2)cc1	25*	5	/	5	8	-2
Cc1cc(C)n(-c2nc3ccccc3s2)n1	1	0	1	0	/	/
COc1c2c(c(OC)c3ccccc13)[C@]1(OC2)O[C@H](CCO)C[C@H](O)[C@H]1O	1	-1	/	0	/	/
CCOc1ccc(NC(=O)/C(C#N)=C\c2ccc(N3CCCC3)c(C)c2)cc1	0	8	/	7	/	/
Cc1noc(/C=C/c2ccccn2)c1[N+](=O)[O-]	42*	-4	9	-1	77*	70*
O=C(CSc1nc2ccccc2c(=O)n1-c1ccc(F)cc1)Nc1ccc(C(=O)O)cc1	-6	-2	-10	8	/	/
CC(=O)N1N=C(c2cccs2)CC1c1ccc(Br)cc1 (centres undefined)	-2	-4	-16	-4	/	/
COC(=O)[C@]12C=CCN1[C@@H](c1ccc(Cl)cc1)c1c(c3ccccc3n1S(=O)(=O)c1ccc(C)cc1)C2	/	/	/	16	/	/
Cc1cc(C)nc(OC(C(=O)O)C(OCc2ccccc2)(c2ccccc2)c2ccccc2)n1 (centres undefined)	-1	6	-14	29	/	/
CN(C)c1ccc(CNC(=O)C2Cc3c(-c4cccc(C(N)=O)c4)ccnc3O2)cc1 (centres undefined)	2	-5	/	2	/	/
CC1=CC(C)(C)Nc2ccc(OC(=O)CN3C(=O)CCC3=O)cc21	80*	-2	-19	2	96*	33*
c1ccc(-n2c(SCc3cccc4ccccc34)nnc2-c2ccncc2)cc1	/	/	/	2	/	/
O=C(N/N=C/c1cccnc1)c1ccccc1NS(=O)(=O)c1cccs1	-6	-2	-6	18	/	/
O=[N+]([O-])c1ccc(/C=N/Nc2ccc3ccccc3c2)o1	28*	4	-9	31	31*	17*
O=C1Nc2ccccc2C1=Nc1cccc(Cl)c1	78*	1	-4	4	-14	0
Cc1cccc(-c2nc(=S)c3c(n2Cc2ccco2)CCCC3)c1	28*	6	64*	4	7	11
C=CCCC1CN(Cc2ccc(OC)cc2)S(=O)(=O)c2c(NCc3cc(OC)c(OC)c(OC)c3)cccc2O1 (centres undefined)	/	/	/	10	/	/
Cc1ccc(Cc2c(-c3ccc(C)cc3)nc3ccc(Cl)cn23)cc1	-1	5	/	7	/	/
O=C1OC(NC(=O)c2ccccc2)C(n2cc(CO)nn2)=C1Cl (centres undefined)	64*	-6	-47	4	90*	103*
CC(=O)N1c2ccccc2NC2=C(C(=O)CCC2)C1c1ccco1 (centres undefined)	30*	2	1	1	19	37*
SMILES	ABHD5-PLIN5 inh	NadD block	core dimer inh	rCAG binder	ABHD5-PLIN5 conf	HNF4 counter
Cc1ccc(C)c(OCC(O)CN2CCC(CN3C(=O)c4cccc5cccc(c45)C3=O)CC2)c1 (centres undefined)	9	11	7	2	/	/
CN(CCO)c1ccc2c(c1)Oc1ccccc1CN(Cc1cn(Cc3ccc(F)cc3)nn1)S2(=O)=O	/	/	/	1	/	/
COc1cc(SC#N)ccc1N=Cc1c(C)[nH]n(-c2ccc(C)cc2C)c1=O	27*	12	-11	8	38*	26*
COc1ccc(CCNC(=O)/C=C/c2ccc3ccccc3n2)cc1OC	25*	4	-15	2	32*	18*
Cc1ccc(-c2cc(C(=O)NCc3ccco3)c3ccccc3n2)s1	35*	11	47*	13	21	16*
COc1ccc(/C=C2\COc3ccccc3C2=O)cc1OC	33*	-6	11	-1	76*	71*
COc1cccc(NC(=O)CN2C(=O)NC3(CCCc4ccccc43)C2=O)c1 (centres undefined)	92*	5	/	2	4	2
